Screening data: PubChem, several laboratories
Compounds with a hit are over-represented: about 2.6% of the library has one in this group of screens.
rCAG binder: binders of r(CAG) RNA repeats, primary screen, biochemical, fluorescence | inhibition, % at 3 µM | r(CAG) RNA repeat, TO-PRO-1 dye displacement fluorescence | actives 1.3% (n = 370,000);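 active means inhibition above the plate cutoff, the mean of all test compounds on that plate plus 3 SD, cut at about 35% in these data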;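 further: higher means more dye released from RNA so lower well fluorescence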
HCV core dimer: inhibitors of HCV core protein dimerization, primary screen, biochemical, TR-FRET, high-throughput; TR-FRET GST/Flag-core106 dimerization, 1536-well; inhibition, % at 5 µM; AID 1899, 2009; actives 0.33% (n = 300,000);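 active means inhibition above the mean of all tested compounds plus 3 SD, set per screening campaign, cut at about 45% in these data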
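Material: Tagged HCV core106 pair (GST and Flag) | Amount: GST-core106 13.5 nM, Flag-core106 17 nM | Medium: KF-containing HEPES buffer, pH 7.45, DTT, CHAPS, BSA | Reagent: Eu donor and XL665 acceptor anti-tag antibodies | Schedule: 4 h at 22.5 °C | Technique: Time-resolved FRET, ex 340 nm, em 617 and 671 nm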
ABHD5 PLIN5 PPI: ABHD5-PLIN5 interaction inhibitors, primary screen, cell lysate, split luciferase complementation, luminescence. Perilipin-5 (Homo sapiens) + 1-acylglycerol-3-phosphate O-acyltransferase ABHD5 (Homo …. Split G. princeps luciferase complementation, 4 h. inhibition, % at 4 µM. actives 0.78% (n = 360,000). AID 602281, 2012;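 active means inhibition above the mean inhibition across every tested compound plus 3 SD, cut at about 22% in these data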
Target sequence (Q00G26 whole entry, looked up): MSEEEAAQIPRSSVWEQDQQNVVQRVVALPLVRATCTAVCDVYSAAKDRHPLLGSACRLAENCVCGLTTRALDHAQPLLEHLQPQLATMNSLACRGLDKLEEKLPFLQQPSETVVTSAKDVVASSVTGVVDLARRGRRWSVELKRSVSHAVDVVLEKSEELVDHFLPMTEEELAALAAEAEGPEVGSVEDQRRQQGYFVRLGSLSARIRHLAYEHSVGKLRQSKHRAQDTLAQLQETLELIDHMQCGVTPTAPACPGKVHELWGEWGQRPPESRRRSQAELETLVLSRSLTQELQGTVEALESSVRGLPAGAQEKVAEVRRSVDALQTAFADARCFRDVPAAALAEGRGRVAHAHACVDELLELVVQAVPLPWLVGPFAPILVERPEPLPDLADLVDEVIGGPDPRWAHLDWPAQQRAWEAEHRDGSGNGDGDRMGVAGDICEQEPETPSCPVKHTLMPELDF
Target sequence (Q8WTS1 whole entry, looked up): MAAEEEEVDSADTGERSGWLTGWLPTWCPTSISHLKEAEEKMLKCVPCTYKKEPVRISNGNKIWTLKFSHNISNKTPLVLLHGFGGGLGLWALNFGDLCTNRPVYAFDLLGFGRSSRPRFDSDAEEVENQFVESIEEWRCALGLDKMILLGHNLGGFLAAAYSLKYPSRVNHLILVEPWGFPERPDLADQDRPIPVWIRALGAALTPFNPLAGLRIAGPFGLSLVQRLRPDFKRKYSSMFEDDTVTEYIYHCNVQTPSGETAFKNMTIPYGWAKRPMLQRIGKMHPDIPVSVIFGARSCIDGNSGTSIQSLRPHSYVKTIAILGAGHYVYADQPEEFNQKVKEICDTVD
NadD inh: inhibitors of S. aureus NadD, primary screen, biochemical, colorimetric, uHTS; purified NadD enzyme, colorimetric absorbance read-out; inhibition, % at 20 µM; actives 0.78% (n = 360,000); Nicotinate-nucleotide adenylyltransferase NadD (Staphylococcus aureus N315); AID 602399, 2012; in the data active means inhibition above about 26%
NadD inh conf: inhibitors of S. aureus NadD, confirmation, biochemical, colorimetric, single concentration; shares compounds with NadD inh; purified S. aureus NadD, colorimetric enzyme assay; inhibition, % at 20 µM; actives 13% (n = 2,000); in the data active means inhibition mostly above about 42%, no sharp cut-off; inactive means mostly below about 42%
Large screens that a line does not name were inactive (follow-up assays come after a bar, where shown).

O=C(N/N=C/c1ccccc1)c1[nH]c2ccc(Br)cc2c1-c1ccccc1	NadD inh 34 | NadD inh conf inactive
COCCN=c1scc(-c2ccc3c(c2)NC(=O)CO3)n1/N=C(\C)c1ccc(O)cc1	none
COc1ccc(NC(=O)c2cccc(N3C(=O)c4ccc(C(=O)Nc5ccc(OC)c(O)c5)cc4C3=O)c2)cc1O	NadD inh 44 | NadD inh conf inactive
O=C(/C=C\c1ccccc1)Nc1ccc(NC(=O)c2ccco2)cc1	none
Cc1ccc(C(=O)C2C(=O)c3ccccc3C2=O)cc1	none
Cc1sc2ncnc(N3CCC(C(=O)Nc4ccc(Cl)c(Cl)c4)CC3)c2c1C	NadD inh 42 (no result: HCV core dimer) | NadD inh conf inactive
COc1ccc(Cn2c(SCc3ccccc3C)nc3cc(OC)c(OC)cc3c2=N)cc1	NadD inh 30 | NadD inh conf inactive
Cc1ccsc1C(=O)NNC(=O)c1cccc(S(=O)(=O)N2CCCC2)c1	none (no result: HCV core dimer)
COc1ccc(NC(=O)c2c(Nc3ccccc3)sc(C(=O)c3ccc(F)cc3)c2N)cc1	NadD inh 33.4 | NadD inh conf inactive
Cc1cc(/C=C2\SC(N)=NC2=O)c(C)n1-c1ccccc1	none
COC(=O)[C@]12C[C@H](CC(=O)N3CCCC3)C(=O)N(CCc3ccc(OC)c(OC)c3)C1=C[C@H](C(C)(C)C)O[C@@H]2C	none (no result: HCV core dimer, ABHD5 PLIN5 PPI, NadD inh)
CCCCNC(=O)C[C@H]1C[C@@]2(C(=O)OC)C(=C[C@H](C3CCCC3)O[C@@H]2C)N(Cc2ccc(Cl)cc2Cl)C1=O	none (no result: HCV core dimer, ABHD5 PLIN5 PPI, NadD inh)
COC(=O)C1CN(Cc2cn(Cc3ccc(C)cc3)nn2)CCS(=O)(=O)N1Cc1ccc(F)cc1 (centres undefined)	none (no result: HCV core dimer, ABHD5 PLIN5 PPI, NadD inh)
C[C@H]1[C@@H](c2ccccc2)Oc2ccc(Cl)cc2S(=O)(=O)N1Cc1cccc(Cl)c1	none (no result: HCV core dimer, ABHD5 PLIN5 PPI, NadD inh)
COc1cc(NS(=O)(=O)c2ccc(N/C=C(\C#N)c3nc4cc(Cl)ccc4o3)cc2)nc(OC)n1	NadD inh 38.6 | NadD inh conf inactive
Cc1sc2nc(COC(=O)c3cccc(S(=O)(=O)N(C)c4ccccc4)c3)[nH]c(=O)c2c1C	NadD inh 37 | NadD inh conf inactive
O=C(Nc1ccc(-c2csc(Nc3ccccc3)n2)cc1)c1ccccc1	none
COc1cc(OC)c(N(C)S(=O)(=O)c2cccc(C(=O)Nc3nnc(C4CC4)s3)c2)cc1Cl	NadD inh 32.4 | NadD inh conf inactive
COc1ccc(NS(=O)(=O)c2ccc(O)c(NC(=O)c3cc4c(C)nn(-c5ccc(F)cc5)c4s3)c2)cc1	NadD inh 47 (no result: rCAG binder) | NadD inh conf inactive
Cn1c(N)c(C(C[N+](=O)[O-])c2ccccc2Cl)c(=O)n(C)c1=O (centres undefined)	none
COC(=O)c1c(NC(=O)c2ccc(C)c(S(=O)(=O)Nc3ccccc3C)c2)sc2c1CCCC2	NadD inh 21.8 | NadD inh conf inactive
CCC12CC1(C(=O)OC)C(=O)N1CCc3c([nH]c4ccccc34)C12 (centres undefined)	none (no result: rCAG binder, HCV core dimer)
O=C(N/N=C/c1coc2ccccc2c1=O)c1cn(-c2ccccc2)nc1-c1ccccc1	NadD inh 36 | NadD inh conf inactive
CC1CCCN(C(=S)SCC(=O)c2cc(Br)cc(Br)c2O)C1 (centres undefined)	NadD inh 64.3 | NadD inh conf inactive
O=C(C[C@H]1C[C@H](C(=O)N2CCCCC2)[C@@]2(CCc3ccccc3)c3[nH]c4cc(-c5ccco5)ccc4c3CCN2C1=O)NCCC1=CCCCC1	NadD inh 56 (no result: rCAG binder, HCV core dimer) | NadD inh conf inactive
O=C(N/N=C/c1ccccn1)c1[nH]c2ccc([N+](=O)[O-])cc2c1-c1ccccc1	NadD inh 67 | NadD inh conf inactive
Cc1ccc2c(c1)N(CCCC(=O)NCc1ccc(F)cc1)C(=O)CO2	none (no result: HCV core dimer, ABHD5 PLIN5 PPI, NadD inh)
COc1ccc(C(=O)c2sc(Nc3cccc(OC)c3)c(C(=O)Nc3cccc(C)c3C)c2N)cc1	NadD inh 35.7 | NadD inh conf inactive
C/C(=N/NC(=O)CSc1nnc(SCc2ccc(C)cc2)s1)c1cccc(O)c1	none (no result: HCV core dimer, ABHD5 PLIN5 PPI, NadD inh)
CC(C)CNC(=O)OCc1cn(Cc2ccc(Cl)cc2)nn1	none (no result: HCV core dimer, ABHD5 PLIN5 PPI, NadD inh)
O=C(c1nn2c(C(F)(F)F)cc(-c3ccco3)nc2c1Br)N1CCCc2ccccc21	NadD inh 31 | NadD inh conf inactive
CCc1c(C)sc2nc3c(C(=O)N4CCOCC4)cc(C(=O)c4ccccc4O)cn3c(=O)c12	none
Cc1ccc(NC(=O)Nc2nc3ccccc3s2)cc1NC(=O)Nc1nc2ccccc2s1	NadD inh 28 | NadD inh conf inactive
COCCCN1C(=O)[C@H](CC(=O)N2CCSCC2)[C@]2(C(=O)OC)CCCCC=C12	none (no result: HCV core dimer, ABHD5 PLIN5 PPI, NadD inh)
O=c1cc(Cl)[nH]c(=O)n1CCNc1ncc(C(F)(F)F)cc1Cl	none
C=CCCC1CN(Cc2ccc(OC)cc2)S(=O)(=O)c2c(Oc3ccc(F)cc3OC)cccc2O1 (centres undefined)	none (no result: HCV core dimer, ABHD5 PLIN5 PPI, NadD inh)
N#Cc1c(OCC(=O)c2ccccc2)nc2c(c1-c1ccco1)CCc1ccccc1-2	NadD inh 32 | NadD inh conf inactive
CC(C)C[C@H]1CNC(=S)N1C[C@H]1CCCN1C[C@H](Cc1ccc(O)cc1)N1C[C@H](Cc2ccc(O)cc2)N(CC2CCCCCC2)C1=S	ABHD5 PLIN5 PPI 27, NadD inh 44 (no result: HCV core dimer) | NadD inh conf inactive
CC(=O)c1ccc(NC(=O)c2cccc(N3C(=O)c4ccccc4C3=O)c2)cc1	none (no result: rCAG binder)
Cc1ccccc1C(=O)N(C)[C@H]1C[C@H]2c3[nH]c4c(-c5ccccc5)cccc4c3CCN2C[C@H]1[C@H](C)O	none (no result: HCV core dimer, ABHD5 PLIN5 PPI, NadD inh)
O=C(Nc1nc2c(s1)CN(Cc1ccccc1)CC2)c1cccc(S(=O)(=O)N2CCc3ccccc32)c1	NadD inh 34 | NadD inh conf inactive
Cc1ccc(-c2nnn(CC(=O)Nc3ccc(S(=O)(=O)N4CCC(C)CC4)cc3)n2)cc1	none
COc1cccc(N2[C@@H](CC(=O)O)c3cc(C(F)(F)F)ccc3S2(=O)=O)c1	NadD inh 48.8 | NadD inh conf 51.5
CC(Sc1nc(N)cc(=O)[nH]1)C(=O)Nc1sc2c(c1C#N)CCCC2 (centres undefined)	none
O=C(CSC(=S)N1CCCC1)c1cc(Br)cc(Br)c1O	none (no result: ABHD5 PLIN5 PPI, NadD inh)
